# Entries after “also recorded” stand apart in the source; their conditions may differ. Where two headings read alike, the source gives them in different places.
# What was measured:
# S. aureus [1] = experiment: MIC, whole cell growth inhibition dose response; type: cell-based, Staphylococcus aureus; details: for MIC: Staphylococcus aureus, MRSA
# [2] = SPR binding of peptides on immobilized liposomes; details: POPC lipid systems, 100 μM peptide
# five bacterial pathogens = experiment: Bacterial growth inhibition at single concentration, whole panel; type: cell-based; details: 32 μg/mL, in words
# A. baumannii [3] = experiment: Bacterial growth inhibition at single concentration; type: cell-based, Acinetobacter baumannii; details: 32 μg/mL (15–17 μM), OD600, 18 h
# S. aureus [4] = experiment: as above; type: cell-based, Staphylococcus aureus; details: 32 μg/mL (15–17 μM), OD600, 18 h; in words
# Liposome leakage = details: 20 μM peptide, CF dequenching
# Method in brief: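 Vesicles: 5 mg DOPC in chloroform, dried under N2, then freeze-dried 2 h to remove residual solvent. The lipid was redissolved in diethyl ether and hydrated in 10 mM HEPES, 100 mM KCl, pH 7.4, containing 50 mM carboxyfluorescein (quenching level). Peptide at 20 μM was mixed with vesicles for 3 min equilibration. Release was followed as the fluorescence dequenching rate.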
# E. coli = experiment: MIC, whole cell growth inhibition dose response; type: cell-based, Escherichia coli; details: n=2
# K. pneumoniae = experiment: MIC, whole cell growth inhibition dose response; type: cell-based, Klebsiella pneumoniae; details: n=2
# A. baumannii [5] = experiment: MIC, whole cell growth inhibition dose response; type: cell-based, Acinetobacter baumannii; details: polystyrene 96-well plate, n=2
# [6] = non-binding surface 96-well plate
compound,measurement,setting,value
CN[C@H](CC(C)C)C(=O)N[C@H]1C(=O)N[C@@H](CC(N)=O)C(=O)N[C@H]2C(=O)N[C@H]3C(=O)N[C@H](C(=O)N[C@H](C(=O)O)c4cc(O)cc(O)c4-c4cc3ccc4O)[C@H](O)c3ccc(c(Cl)c3)Oc3cc2cc(c3O[C@@H]2O[C@H](CO)[C@@H](O)[C@H](O)[C@H]2O[C@H]2C[C@](C)(N)[C@H](O)[C@H](C)O2)Oc2ccc(cc2Cl)[C@H]1O [Vancomycin],MIC,S. aureus [1]; read-out: MIC S. aureus MRSA NBS plate,2 µg/mL
same,MIC,S. aureus [1]; read-out: MIC S. aureus MRSA PS plate,2 µg/mL
Ac-(AzPro-Pro)8-NHCH2CH2OH [Peptide 2],SPR binding response,[2],showed some binding response
same,antibacterial activity (growth inhibition) over the bacterial panel,five bacterial pathogens,considerable loss of activity
Boc-(Pro-AzPro)4-H [Peptide 22],antibacterial activity (growth inhibition) over the bacterial panel,five bacterial pathogens,little inhibition
Boc-(Pro-AzPro)8-Cbz [Peptide 10],SPR binding response,[2],showed some binding response
Boc-(Pro-AzPro)8-H.HCl [Peptide 17],A. baumannii growth inhibition,A. baumannii [3],some activity
same,S. aureus growth inhibition,S. aureus [4],some activity
Cbz-(AzPro-Pro)4-OH [Peptide 19],antibacterial activity (growth inhibition) over the bacterial panel,five bacterial pathogens,little inhibition
Cbz-(AzPro-Pro)4-O^tBu [Peptide 18],antibacterial activity (growth inhibition) over the bacterial panel,five bacterial pathogens,little inhibition
Cbz-(AzPro-Pro)8-(N-Methyl AzPro) [Peptide 13],antibacterial activity (growth inhibition) over the bacterial panel,five bacterial pathogens,highest activity
Cbz-(AzPro-Pro)8-NHCH2CH2OH [Peptide 1],SPR binding response,[2],showed some binding response
same,DOPC liposome leakage,Liposome leakage,13%
same,A. baumannii growth inhibition,A. baumannii [3],38%
same,antibacterial activity (growth inhibition) over the bacterial panel,five bacterial pathogens,highest activity
Cbz-(AzPro-Pro)8-OH [Peptide 14],antibacterial activity (growth inhibition) over the bacterial panel,five bacterial pathogens,considerable loss of activity; also recorded: largely abolishes all activity
Cbz-(AzPro-Pro)8-O^tBu [Peptide 8],SPR binding response,[2],showed some binding response
same,antibacterial activity (growth inhibition) over the bacterial panel,five bacterial pathogens,highest activity
Cbz-(AzPro-Pro)16-O^tBu [Peptide 11],antibacterial activity (growth inhibition) over the bacterial panel,five bacterial pathogens,considerable loss of activity; also recorded: drastic loss in activity
Colistin,MIC E. coli FDA Control NBS plate,E. coli; [6],0.016 µg/mL
same,MIC E. coli FDA Control PS plate,E. coli; polystyrene 96-well plate,0.125 µg/mL
same,MIC K. pneumoniae MDR NBS plate,K. pneumoniae; [6],0.06 µg/mL
same,MIC K. pneumoniae MDR PS plate,K. pneumoniae; polystyrene 96-well plate,0.25 µg/mL
same,MIC A. baumannii Type PS plate,A. baumannii [5],1 µg/mL
same,MIC S. aureus MRSA NBS plate,"S. aureus [1]; non-binding surface 96-well plate, n=2",>32 µg/mL
same,MIC S. aureus MRSA PS plate,"S. aureus [1]; polystyrene 96-well plate, n=2",>32 µg/mL
Formyl-(AzPro-Pro)6-NHCH2CH2OH [Peptide 6],antibacterial activity (growth inhibition) over the bacterial panel,five bacterial pathogens,largely abolishes all activity
Formyl-(AzPro-Pro)7-NHCH2CH2OH [Peptide 5],antibacterial activity (growth inhibition) over the bacterial panel,five bacterial pathogens,largely abolishes all activity
H-(AzPro-Pro)4-O^tBu [Peptide 20],antibacterial activity (growth inhibition) over the bacterial panel,five bacterial pathogens,largely abolishes all activity
H-(AzPro-Pro)8-NHCH2CH2OH [Peptide 4],antibacterial activity (growth inhibition) over the bacterial panel,five bacterial pathogens,considerable loss of activity
H-(Pro-AzPro)8-H [Peptide 9],antibacterial activity (growth inhibition) over the bacterial panel,five bacterial pathogens,highest activity
HCl. H-(Pro-AzPro)8-Cbz [Peptide 16],A. baumannii growth inhibition,A. baumannii [3],some activity
same,S. aureus growth inhibition,S. aureus [4],some activity
HCl.H-(Pro-AzPro)4-Cbz [Peptide 23],antibacterial activity (growth inhibition) over the bacterial panel,five bacterial pathogens,little inhibition

# Reference: PMC8366898 (European journal of medicinal chemistry, 2018)
